From ChEMBL document CHEMBL1144952 (J Med Chem, 2003)

Key:
[1] = molecular target: T1, Cannabinoid receptor 2 (Homo sapiens, UniProt P34972); assay: Binding affinity against human cannabinoid receptor 2 in chinese hamster ovary cells using WIN-55212-2 mesylate[57-3H]; assay type: cell-based, CHO
[2] = molecular target: Cannabinoid receptor 1 (Homo sapiens, UniProt P21554); assay: Binding affinity of compound against human cannabinoid receptor 1 in chinese hamster ovary cells by using radioligand CP-55940; assay type: cell-based, CHO
Chain of Cannabinoid receptor 1 (P21554 whole entry): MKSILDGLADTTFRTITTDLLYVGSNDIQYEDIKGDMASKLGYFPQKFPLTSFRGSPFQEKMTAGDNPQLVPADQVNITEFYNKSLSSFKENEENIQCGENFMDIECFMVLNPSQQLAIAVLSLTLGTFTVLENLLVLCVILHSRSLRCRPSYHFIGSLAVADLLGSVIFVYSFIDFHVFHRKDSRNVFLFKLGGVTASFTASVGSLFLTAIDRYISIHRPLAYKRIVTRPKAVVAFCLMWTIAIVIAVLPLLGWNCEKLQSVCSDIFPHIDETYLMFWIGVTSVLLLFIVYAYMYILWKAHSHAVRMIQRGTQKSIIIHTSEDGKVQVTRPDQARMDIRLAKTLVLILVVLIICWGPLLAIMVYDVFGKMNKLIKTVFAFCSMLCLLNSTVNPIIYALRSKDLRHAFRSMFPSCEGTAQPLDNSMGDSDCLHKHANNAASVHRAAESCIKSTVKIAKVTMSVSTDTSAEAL
Summary of the method: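 CHO-K1 membranes expressing human CB1; CP55,940 used as radiolabelled tracer (routinely 10 nM). Bound label collected by filtration and measured by scintillation counting.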

[3] = system: Mus musculus; assay: Percentage reduction of serum TNF-alpha when dose of 50 mg/kg was administered orally in mice; assay type: functional; conditions: route oral
Summary of the method: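 Female BALB/c mice, 6–8 weeks old, given compound by gavage in 50% propylene glycol/water 10 min before iv LPS (0.1 mL of 10 μg/mL in PBS). Serum TNF-α was measured by ELISA 60 min after LPS; 8 mice per group, mean ± SD.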

[4] = system: Mus musculus; assay: Effective dose of compound against inhibition of LPS stimulated TNF-alpha release when administered intravenously in mice; assay type: functional; conditions: iv
Summary of the method: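 Female BALB/c mice, 6–8 weeks old. Compound in 10% propylene glycol/PBS was co-injected iv with LPS (E. coli O111:B4, 10 μg/mL in the dosing solution, 0.1 mL per mouse). Serum was taken 60 min later and TNF-α measured by ELISA; 8 mice per group, mean ± SD.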

[5] = In vitro inhibitory concentration of compound against TNF-alpha release in human peripheral blood mononuclear cells was determined; assay type: functional
Summary of the method: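 PBMCs isolated by ficoll from healthy donor blood and plated at 1 × 10^6 cells/mL in RPMI with 10% FBS. Compounds were added for 30 min before stimulation with LPS (25 ng/mL final). After 6 h at 37 °C, supernatant TNF-α was measured by ELISA.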

[6] = molecular target: T1, Cannabinoid receptor 2; assay: Percent Inhibition of binding at […] against human cannabinoid receptor 2 in chinese hamster ovary cells by using a radioligand WIN-55212-2 mesylate[57-3H]; assay type: cell-based; conditions: CHO
[7] = molecular target: T1, Cannabinoid receptor 2; assay: Percent Inhibition of binding at 100 nM against human cannabinoid receptor 2 in chinese hamster ovary cells by using a radioligand WIN-55212-2 mesylate[57-3H]; assay type: cell-based; conditions: CHO

T1 sequence (P34972 whole entry): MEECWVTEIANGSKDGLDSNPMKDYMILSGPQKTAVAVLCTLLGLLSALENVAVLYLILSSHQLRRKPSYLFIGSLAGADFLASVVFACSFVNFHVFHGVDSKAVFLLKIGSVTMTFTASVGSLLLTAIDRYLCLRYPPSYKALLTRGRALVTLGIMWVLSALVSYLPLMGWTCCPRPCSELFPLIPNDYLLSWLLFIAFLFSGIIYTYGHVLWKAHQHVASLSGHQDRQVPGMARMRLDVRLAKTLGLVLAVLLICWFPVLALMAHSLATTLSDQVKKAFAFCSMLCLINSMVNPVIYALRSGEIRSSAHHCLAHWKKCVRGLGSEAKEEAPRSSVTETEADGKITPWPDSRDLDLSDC

Row | Structure (SMILES) | Ki [1] [nM] | Ki [2] [nM] | Reduction [3] [%] | ED50 [4] [mg/kg] | IC50 [5] [nM] | inhibition [6] [%] | inhibition [7] [%]
1 | COc1cccc2c3c(=O)n([C@@H]4C(C)(C)[C@@H]5CC[C@@]4(C)C5)ccc3n(CCN3CCOCC3)c12 | 1 | 16 | 61 | 2 | 8000 |  | 
2 | COc1cccc2c3c(=O)n(C(c4ccccc4)c4ccccn4)ccc3n(CCN3CCOCC3)c12 (configuration not stated) |  |  |  |  |  | 13 | 
3 | COc1cccc2c(C(=O)NC3C(C)(C)[C@@H]4CC[C@@]3(C)C4)nn(CCN3CCOCC3)c12 (some centres not stated) | 2 | 24 |  |  | 30000 |  | 
4 | COc1ccccc1Cn1ccc2c(c1=O)c1cccc(OC)c1n2CCN1CCOCC1 | 67 | 3700 |  |  | 7000 |  | 
5 | COc1cccc2c(C(=O)NC3C(C)(C)[C@@H]4CC[C@@]3(C)C4)cn(CCN3CCOCC3)c12 (some centres not stated) | 11 | 245 |  |  | 13000 |  | 
6 | CCc1c(C(=O)NC2C(C)(C)[C@@H]3CC[C@@]2(C)C3)c2cccc(OC)c2n1CCN1CCOCC1 (some centres not stated) | 110 |  |  |  |  |  | 
7 | COc1ccccc1CNC(=O)c1nn(CCN2CCOCC2)c2c(OC)cccc12 | 77 |  |  |  | 43000 |  | 
8 | COc1cccc2c(C(=O)N(Cc3c(F)cccc3Cl)C(C)C)nn(CCN3CCOCC3)c12 | 69 |  |  |  | 36000 |  | 
9 | COc1cccc2c(C(=O)NC(c3ccccc3)c3ccccn3)nn(CCN3CCOCC3)c12 (configuration not stated) | 146 | 162 |  |  | 20000 |  | 
10 | COc1cccc2c(C(=O)NC3C(C)(C)[C@@H]4CC[C@@]3(C)C4)c(C)n(CCN3CCOCC3)c12 (some centres not stated) | 29 | 8 |  |  | 33000 |  | 
11 | CCCc1c(C(=O)NC2C(C)(C)[C@@H]3CC[C@@]2(C)C3)c2cccc(OC)c2n1CCN1CCOCC1 (some centres not stated) |  |  |  |  |  |  | 6
